ChEMBL document CHEMBL3600304, “Gageopeptins A and B, new inhibitors of zoospore motility of the phytopathogen Phytophthora capsici from a marine-derived bacterium Bacillus sp. 109GGC020” (Bioorg Med Chem Lett, 2015)
Converted amounts (≈) assume the structure as drawn. The source made the active and inactive calls. No cut-off for these calls is given here. Where a SMILES comes first, the peptide text is derived from it.

Legend:
Salmonella typhi = assay: Antibacterial activity against Salmonella typhi by broth dilution assay; assay type: functional, Salmonella enterica subsp. enterica serovar Typhi; conditions: Salmonella enterica
Summary of the method: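 Broth dilution test giving the minimum concentration that inhibits growth, run against Gram-positive and Gram-negative bacteria. Growth conditions were kept specific to each organism during culture.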

Phytophthora capsici [1] = assay: Induction of Phytophthora capsici zoospore lytic activity at 10 ug/ml after 60 mins by homogeneous solution method; assay type: functional, organism-based
Staphylococcus aureus = assay: Antibacterial activity against Staphylococcus aureus by broth dilution assay; assay type: functional
Summary of the method: (§1)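 Broth dilution assay for the minimum growth-inhibitory concentration against Gram-positive and Gram-negative bacteria and fungi. Each organism was cultured under its own growth conditions.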

Colletotrichum acutatum = assay: Antifungal activity against Colletotrichum acutatum by broth dilution assay; assay type: functional; summary of the method: as §1
Phytophthora capsici [2] = assay: Inhibition of Phytophthora capsici zoospore motility at 5 ug/ml by homogeneous solution method; assay type: functional, organism-based; conditions: TDE = time-dependent effect
Phytophthora capsici [3] = assay: Inhibition of Phytophthora capsici zoospore motility at 1 ug/ml after 15 to 60 mins by homogeneous solution method; assay type: functional, organism-based
Phytophthora capsici [4] = assay: Inhibition of Phytophthora capsici zoospore motility after 15 to 60 mins by homogeneous solution method; assay type: functional, organism-based
Pseudomonas aeruginosa = assay: Antibacterial activity against Pseudomonas aeruginosa by broth dilution assay; assay type: functional; summary of the method: as §1
Phytophthora capsici [5] = assay: Induction of Phytophthora capsici zoospore lytic activity at 50 ug/ml after 30 mins by homogeneous solution method; assay type: functional, organism-based
Rhizoctonia solani = assay: Antifungal activity against Rhizoctonia solani by broth dilution assay; assay type: functional; summary of the method: as §1
Bacillus subtilis = assay: Antibacterial activity against Bacillus subtilis by broth dilution assay; assay type: functional; summary of the method: as §1
Phytophthora capsici [6] = assay: Induction of Phytophthora capsici zoospore lytic activity at 1 ug/ml after 5 to 60 mins by homogeneous solution method; assay type: functional, organism-based
Botrytis cinerea = assay: Antifungal activity against Botrytis cinerea by broth dilution assay; assay type: functional; summary of the method: as §1
Phytophthora capsici [7] = assay: Induction of Phytophthora capsici zoospore lytic activity at 500 ug/ml after 5 to 60 mins by homogeneous solution method; assay type: functional, organism-based
Phytophthora capsici [8] = assay: Inhibition of Phytophthora capsici zoospore motility at 500 ug/ml after 15 to 60 mins by homogeneous solution method; assay type: functional, organism-based

Structure (SMILES)	MIC (Salmonella typhi) [µg/mL]	Activity (Phytophthora capsici [1])	MIC (Staphylococcus aureus) [µg/mL]	MIC (Colletotrichum acutatum) [µg/mL]	inhibition (Phytophthora capsici [2])	inhibition (Phytophthora capsici [3])	IC50 (Phytophthora capsici [4]) [µg/mL]	inhibition (Phytophthora capsici [4])	MIC (Pseudomonas aeruginosa) [µg/mL]	Activity (Phytophthora capsici [5])	MIC (Rhizoctonia solani) [µg/mL]	MIC (Bacillus subtilis) [µg/mL]	Activity (Phytophthora capsici [6])	MIC (Botrytis cinerea) [µg/mL]	Activity (Phytophthora capsici [7])	inhibition (Phytophthora capsici [8])
CCC(C)CC(C)CCCCCCCC[C@@H]1CC(=O)N[C@@H](CCC(=O)O)C(=O)N[C@@H](C(C)C)C(=O)N[C@@H](CC(C)C)C(=O)N[C@@H](C)C(=O)N[C@@H](CC(=O)O)C(=O)N[C@@H](CC(C)C)C(=O)N[C@@H](CC(C)C)C(=O)O1 (stereo partly drawn) (HELM PEPTIDE1{E.V.L.A.D.L.L}|CHEM1{[CCC(C)CC(C)CCCCCCCC[C@H](CC(=O)[*:1])O[*:2]]}$PEPTIDE1,CHEM1,1:R1-1:R1|PEPTIDE1,CHEM1,7:R2-1:R2$$$V2.0)	16 (≈ 15.4 µM)	Active	16 (≈ 15.4 µM)	8 (≈ 7.72 µM)	tde	Active	1 (≈ 0.965 µM)	Dose-dependent effect	16 (≈ 15.4 µM)	Active	4 (≈ 3.86 µM)	16 (≈ 15.4 µM)	Active	4 (≈ 3.86 µM)		
CCC(C)CCCCCCCCCC[C@@H]1CC(=O)N[C@@H](CCC(=O)O)C(=O)N[C@@H](C(C)C)C(=O)N[C@@H](CC(C)C)C(=O)N[C@@H](C)C(=O)N[C@@H](CC(=O)O)C(=O)N[C@@H](CC(C)C)C(=O)N[C@@H](CC(C)C)C(=O)O1 (stereo partly drawn) (HELM PEPTIDE1{E.V.L.A.D.L.L}|CHEM1{[CCC(C)CCCCCCCCCC[C@H](CC(=O)[*:1])O[*:2]]}$PEPTIDE1,CHEM1,1:R1-1:R1|PEPTIDE1,CHEM1,7:R2-1:R2$$$V2.0)	32 (≈ 31.3 µM)		16 (≈ 15.7 µM)	8 (≈ 7.83 µM)	tde		400 (≈ 391 µM)	Dose-dependent effect	16 (≈ 15.7 µM)		8 (≈ 7.83 µM)	32 (≈ 31.3 µM)		8 (≈ 7.83 µM)	inactive	Active
C[C@@H]1[C@H](O)[C@@H](C)/C=C/C=C/C=C/C=C/C=C/C=C/C=C/[C@H](O[C@@H]2O[C@H](C)[C@@H](O)[C@H](N)[C@@H]2O)C[C@@H]2O[C@](O)(C[C@@H](O)C[C@@H](O)[C@H](O)CC[C@@H](O)C[C@@H](O)CC(=O)O[C@H]1C)C[C@H](O)[C@H]2C(=O)O [AMPHOTERICIN B]				1 (≈ 1.08 µM)							1 (≈ 1.08 µM)			1 (≈ 1.08 µM)		
CC[C@H]1OC(=O)[C@H](C)[C@@H](O[C@H]2C[C@@](C)(OC)[C@@H](O)[C@H](C)O2)[C@H](C)[C@@H](O[C@@H]2O[C@H](C)C[C@H](N(C)C)[C@H]2O)[C@](C)(O)C[C@@H](C)CN(C)[C@H](C)[C@@H](O)[C@]1(C)O [AZITHROMYCIN]	2 (≈ 2.67 µM)		2 (≈ 2.67 µM)						2 (≈ 2.67 µM)			2 (≈ 2.67 µM)				
